Results reported in ChEMBL document CHEMBL2311285, “3-Thiomorpholin-8-oxo-8H-acenaphtho [1,2-b] pyrrole-9-carbonitrile (S1) derivatives as pan-Bcl-2-inhibitors of Bcl-2, Bcl-xL and Mcl-1” (Bioorg Med Chem, 2013).
Converted amounts (≈) assume the structure as drawn. The source made the active and inactive calls. The rule behind the calls is not given here.

Columns and labels:
Bcl-2-like protein 1 = Bcl-2-like protein 1 (Homo sapiens, UniProt Q07817); experiment: Binding affinity to N-terminal 8xHis tagged cBcl-XL (unknown origin) expressed in Escherichia coli BL21 (DE3) by ELISA
Chain of Bcl-2-like protein 1 (Q07817 whole entry): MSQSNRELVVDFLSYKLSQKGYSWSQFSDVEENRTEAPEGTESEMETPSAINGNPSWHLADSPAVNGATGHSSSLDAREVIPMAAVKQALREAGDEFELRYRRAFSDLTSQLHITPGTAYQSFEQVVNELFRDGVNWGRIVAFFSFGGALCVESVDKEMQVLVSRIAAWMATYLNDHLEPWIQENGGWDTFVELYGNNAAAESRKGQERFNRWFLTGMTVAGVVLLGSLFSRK

[1] = molecular target: T1, Apoptosis regulator Bcl-2 (Homo sapiens, UniProt P10415); experiment: Binding affinity to human Bcl-2 (unknown origin) by ITC assay
T1 sequence (P10415 whole entry): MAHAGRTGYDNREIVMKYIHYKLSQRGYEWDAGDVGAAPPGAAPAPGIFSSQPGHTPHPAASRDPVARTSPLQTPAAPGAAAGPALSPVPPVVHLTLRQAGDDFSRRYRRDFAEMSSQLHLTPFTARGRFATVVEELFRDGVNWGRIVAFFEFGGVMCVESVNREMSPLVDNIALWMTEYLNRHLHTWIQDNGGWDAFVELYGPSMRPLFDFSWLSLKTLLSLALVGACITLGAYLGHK

[2] = molecular target: T1, Apoptosis regulator Bcl-2; experiment: Binding affinity to human Bcl-2 (unknown origin) by biotin-Bim displacement based ELISA
[3] = molecular target: T2, Induced myeloid leukemia cell differentiation protein Mcl-1 (Homo sapiens, UniProt Q07820); experiment: Binding affinity to cMcl-1 (residues 171 to 327) (unknown origin) by biotin-Bim displacement based ELISA
T2 sequence (Q07820 whole entry, the tested form may be a part): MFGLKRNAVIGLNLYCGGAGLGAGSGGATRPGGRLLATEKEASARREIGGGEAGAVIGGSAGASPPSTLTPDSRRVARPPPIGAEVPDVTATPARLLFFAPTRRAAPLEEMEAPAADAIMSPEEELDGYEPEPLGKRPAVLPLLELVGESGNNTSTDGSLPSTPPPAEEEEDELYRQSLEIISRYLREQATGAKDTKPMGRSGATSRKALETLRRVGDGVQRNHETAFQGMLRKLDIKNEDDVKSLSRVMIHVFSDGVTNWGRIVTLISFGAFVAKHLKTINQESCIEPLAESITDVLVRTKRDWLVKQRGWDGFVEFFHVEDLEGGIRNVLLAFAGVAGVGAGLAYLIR
Outline: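 Competitive ELISA: biotin-Bim (residues 81-106) at 0.09 µg/mL in blocking buffer bound to streptavidin-coated wells for 1.5 h. Serial compound dilutions (from 10 mM DMSO stock) containing 0.01% Triton X-100 preincubated 1 h with 20 nM His-tagged protein in PBS, then transferred to wells for 2 h. Anti-His-HRP added for 1 h, then TMB for 30 min, stopped with H2SO4. Room temperature throughout.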

[4] = molecular target: T2, Induced myeloid leukemia cell differentiation protein Mcl-1; experiment: Binding affinity to cMcl-1 (residues 171 to 327) (unknown origin) by ITC assay
Outline: (§1)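 ITC at 25 °C in 20 mM Tris pH 8.0, 150 mM NaCl, 1% DMSO. For wild-type versus R263A comparison, 16 × 2.5 µL injections of 500 µM compound into 50 µM protein. Data were corrected against a buffer-only cell titrated with compound and fitted to a one-site model to give Kd.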

MCF7 = experiment: Induction of apoptosis in human MCF7 cells assessed as cytochrome c release at 5 uM incubated for 12 hrs in presence of Bax/Bak ShRNA by Western blotting method; type: functional, cell-based
Outline: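 Wild-type MCF-7 cells and Bax/Bak shRNA-transfected MCF-7 cells were treated with 5 µM compound. Cytochrome c was detected by western blot in the S-100 cytosolic fraction, obtained from digitonin lysis and centrifugation.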

[5] = Solubility in 1% DMSO/H2O; type: physicochemical
[6] = molecular target: Induced myeloid leukemia cell differentiation protein Mcl-1 (Homo sapiens, UniProt Q07820, R263A); experiment: Binding affinity to cMcl-1 R263A mutant (unknown origin) by ITC assay; type: single protein; outline: as §1
Chain of Induced myeloid leukemia cell differentiation protein Mcl-1 (Homo sapiens, UniProt Q07820, R263A) (Q07820 whole entry R263A): as the sequence (Q07820 whole entry, the tested form may be a part) above, with R263A counted along it

HL-60 = experiment: Induction of apoptosis in human HL60 cells assessed as cytochrome c release at 5 uM incubated for 12 hrs by Western blotting method; type: functional, cell-based
Outline: (§2)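 Cells treated 12 h with 5 µM compound, then lysed in digitonin lysis buffer. After centrifugation, the cytosolic supernatant (S-100) was probed for cytochrome c by western blot. A parallel harvest was used for Mcl-1/Bak and Bcl-2/Bax co-immunoprecipitation.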

K562 = experiment: Induction of apoptosis in human K562 cells assessed as cytochrome c release at 5 uM incubated for 12 hrs by Western blotting method; type: functional, cell-based; outline: as §2

CC(C)c1ccc(Oc2ccc3c4c(cccc24)C2=NC(=O)C(C#N)=C23)cc1
IC50 (Bcl-2-like protein 1): 650 nM | Kd [1]: 759 nM | IC50 [2]: 739 nM | IC50 [3]: 321 nM | Kd ([4]; read-out: pKd (converted)): 324 nM

CCCCNC1=C2C(=NC1=O)c1cccc3c(N4CCSCC4)ccc2c13
IC50 (Bcl-2-like protein 1): 171 nM | Kd [1]: 200 nM | IC50 [2]: 198 nM | IC50 [3]: 79 nM | Kd ([4]; read-out: pKd (converted)): 79.4 nM

Cc1cc2c(C(C)C)c(O)c(O)c(C=O)c2c(O)c1-c1c(C)cc2c(C(C)C)c(O)c(O)c(C=O)c2c1O [GOSSYPOL]
Kd ([4]; read-out: Kd): 2320 nM | Activity (MCF7): Active

CC(C)NC1=C2C(=NC1=O)c1cccc3c(N4CCSCC4)ccc2c13
IC50 [2]: > 10000 nM | IC50 [3]: 2500 nM

COc1ccc(Sc2ccc3c4c(cccc24)C2=NC(=O)C(C#N)=C23)cc1
IC50 (Bcl-2-like protein 1): 833 nM | Kd [1]: 955 nM | IC50 [2]: 945 nM | IC50 [3]: 388 nM | Kd ([4]; read-out: pKd (converted)): 389 nM

O=C1N=C2C(=C1NCCCc1ccccc1)c1ccc(N3CCSCC3)c3cccc2c13
IC50 (Bcl-2-like protein 1): 43 nM | Kd [1]: 49 nM | IC50 [2]: 49 nM | IC50 [3]: 15 nM | Kd ([4]; read-out: pKd (converted)): 15.1 nM

CC(C)c1ccc(Oc2ccc3c4c(cccc24)C2=NC(=O)C(NCCCc4ccccc4)=C23)cc1
IC50 (Bcl-2-like protein 1): 37 nM | Kd [1]: 41.7 nM | IC50 [2]: 42 nM | IC50 [3]: 39 nM | Kd ([4]; read-out: pKd (converted)): 38.9 nM

Nc1ccc(Sc2ccc3c4c(cccc24)C2=NC(=O)C(NCCCc4ccccc4)=C23)cc1
solubility [5]: 18 µg/mL (≈ 39 µM) | IC50 (Bcl-2-like protein 1): 18 nM | Kd [1]: 20 nM | IC50 [2]: 20 nM | IC50 [3]: 10 nM | Kd ([4]; read-out: Kd): 105 nM | Kd ([4]; read-out: pKd (converted)): 10 nM | Kd [6]: 2.34 µM | Activity (HL-60): Active | Activity (MCF7): inactive | Activity (K562): Active

CCCCNC1=C2C(=NC1=O)c1cccc3c(Sc4ccc(OC)cc4)ccc2c13
IC50 (Bcl-2-like protein 1): 315 nM | Kd [1]: 355 nM | IC50 [2]: 356 nM | IC50 [3]: 150 nM | Kd ([4]; read-out: pKd (converted)): 151 nM

CCCCCNC1=C2C(=NC1=O)c1cccc3c(N4CCSCC4)ccc2c13
IC50 [3]: 37 nM

CCCCNC1=C2C(=NC1=O)c1cccc3c(Sc4ccc(N)cc4)ccc2c13
solubility [5]: 27 µg/mL (≈ 67.6 µM) | IC50 (Bcl-2-like protein 1): 165 nM | Kd [1]: 191 nM | IC50 [2]: 190 nM | IC50 [3]: 50 nM | Kd ([4]; read-out: Kd): 512 nM | Kd ([4]; read-out: pKd (converted)): 50.1 nM | Kd [6]: 12.8 µM | Activity (HL-60): Active | Activity (MCF7): inactive | Activity (K562): Active

CCCCCCNC1=C2C(=NC1=O)c1cccc3c(Oc4ccc(C(C)C)cc4)ccc2c13
IC50 (Bcl-2-like protein 1): 162 nM | Kd [1]: 182 nM | IC50 [2]: 184 nM | IC50 [3]: 75 nM | Kd ([4]; read-out: Kd): 802 nM | Kd ([4]; read-out: pKd (converted)): 79.4 nM | Kd [6]: 19.2 µM

O=C1N=C2C(=C1NCCCCCc1ccccc1)c1ccc(N3CCSCC3)c3cccc2c13
IC50 [2]: 1300 nM | IC50 [3]: 1100 nM

CCCCCCNC1=C2C(=NC1=O)c1cccc3c(N4CCSCC4)ccc2c13
IC50 (Bcl-2-like protein 1): 85 nM | Kd [1]: 95.5 nM | IC50 [2]: 96 nM | IC50 [3]: 37 nM | Kd ([4]; read-out: pKd (converted)): 37.2 nM

CCCCCCNC1=C2C(=NC1=O)c1cccc3c(Sc4ccc(N)cc4)ccc2c13
IC50 (Bcl-2-like protein 1): 71 nM | Kd [1]: 79.4 nM | IC50 [2]: 80 nM | IC50 [3]: 30 nM | Kd ([4]; read-out: pKd (converted)): 29.5 nM

O=C1N=C2C(=C1NCc1ccccc1)c1ccc(N3CCSCC3)c3cccc2c13
IC50 [2]: > 10000 nM | IC50 [3]: 521 nM

N#CC1=C2C(=NC1=O)c1cccc3c(N4CCSCC4)ccc2c13
solubility [5]: 2 µg/mL (≈ 6.04 µM) | IC50 (Bcl-2-like protein 1): 625 nM | Kd [1]: 708 nM | IC50 [2]: 715 nM | IC50 [3]: 95 nM | Kd ([4]; read-out: Kd): 954 nM | Kd ([4]; read-out: pKd (converted)): 95.5 nM | Kd [6]: 28.7 µM

O=C1N=C2C(=C1NCCCc1ccccc1)c1ccc(Sc3ccc(OO)cc3)c3cccc2c13
IC50 (Bcl-2-like protein 1): 53 nM | Kd [1]: 57.5 nM | IC50 [2]: 57 nM | IC50 [3]: 42 nM | Kd ([4]; read-out: pKd (converted)): 41.7 nM

CCCCCCNC1=C2C(=NC1=O)c1cccc3c(Sc4ccc(OC)cc4)ccc2c13
IC50 (Bcl-2-like protein 1): 181 nM | Kd [1]: 204 nM | IC50 [2]: 206 nM | IC50 [3]: 78 nM | Kd ([4]; read-out: pKd (converted)): 77.6 nM

CCOC(=O)C1=C2C(=NC1=O)c1cccc3c(N4CCSCC4)ccc2c13
IC50 [2]: 2200 nM | IC50 [3]: > 10000 nM

CCCOC(=O)C1=C2C(=NC1=O)c1cccc3c(N4CCSCC4)ccc2c13
IC50 [2]: 2100 nM | IC50 [3]: > 10000 nM

N#CC1=C2C(=NC1=O)c1cccc3c(Sc4ccc(N)cc4)ccc2c13
IC50 (Bcl-2-like protein 1): 291 nM | Kd [1]: 331 nM | IC50 [2]: 331 nM | IC50 [3]: 90 nM | Kd ([4]; read-out: pKd (converted)): 91.2 nM

CCCCNC1=C2C(=NC1=O)c1cccc3c(Oc4ccc(C(C)C)cc4)ccc2c13
IC50 (Bcl-2-like protein 1): 283 nM | Kd [1]: 324 nM | IC50 [2]: 322 nM | IC50 [3]: 141 nM | Kd ([4]; read-out: pKd (converted)): 141 nM
